# Tests used:
# Rattus norvegicus [1] = test: Antiallergic activity in rat assessed as inhibition of egg albumin-induced passive cutaneous anaphylaxis at 25 mg/kg, po treated for 15 mins followed by egg albumin-challenge measured after 30 mins relative to control; format: functional
# Method in brief: (§1)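 Oral PCA in rats: intradermal antiserum at four back sites (dose giving ~12×12 mm wheal), compound po 48 h later, 15 min before iv challenge with 0.5 mL saline containing 5 mg Evans blue plus 5 mg egg albumin; skin bluing read 30 min after challenge on two axes per wheal; six rats per dose versus ≥6 vehicle controls; percent inhibition from mean wheal size, one-sided t test.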
# Rattus norvegicus [2] = test: Antiallergic activity in rat assessed as inhibition of egg albumin-induced passive cutaneous anaphylaxis at 3.4 mg/kg, iv treated for 30 secs followed by egg albumin-challenge measured after 30 mins relative to control; format: functional; conditions: 0.5 h
# Rattus norvegicus [3] = test: Antiallergic activity in rat assessed as inhibition of egg albumin-induced passive cutaneous anaphylaxis at 0.25 mg/kg, iv treated for 30 secs followed by egg albumin-challenge measured after 30 mins relative to control; format: functional; conditions: 0.5 h
# Rattus norvegicus [4] = test: Antiallergic activity in rat assessed as inhibition of egg albumin-induced passive cutaneous anaphylaxis at 0.7 mg/kg, iv treated for 30 secs followed by egg albumin-challenge measured after 30 mins relative to control; format: functional; conditions: 0.5 h
# Lung [5] = test: Antiallergic activity in passively sensitized albino rat lungs assessed as inhibition of antigen-induced histamine release at 1 x 10^-5 M by fluorometric analysis relative to control; format: functional
# Method in brief: (§2)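 Fragmented lung from adult male Charles River albino rats, passively sensitized, then antigen-challenged with compound present; released histamine measured fluorometrically; inhibition reported relative to control, with replicate count given as number of separate lung preparations.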
# [6] = Antiallergic activity in passively sensitized rhesus monkey lungs assessed as inhibition of antigen-induced histamine release at 1 x 10^-5 M by fluorometric analysis relative to control; format: functional, Macaca mulatta, Lung
# Method in brief: (§3)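 Passively sensitized fragmented lung from a young adult male rhesus monkey, challenged with IgE-antihuman IgE; histamine release measured fluorometrically and SRS-A estimated by guinea pig ileum bioassay; inhibition relative to control; replicates given as number of separate lung preparations.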
# [7] = Antiallergic activity in passively sensitized rhesus monkey lungs assessed as inhibition of antigen-induced slow reacting substance of anaphylaxis release at 1 x 10^-4 M relative to control; format: functional, Macaca mulatta, Lung; method in brief: as §3
# Rattus norvegicus [8] = test: Antiallergic activity in po dosed rat assessed as inhibition of egg albumin-induced passive cutaneous anaphylaxis treated for 15 mins followed by egg albumin-challenge measured after 30 mins; format: functional; conditions: read-out: ID50 (the source's name); method in brief: as §1
# [9] = Antiallergic activity in passively sensitized rhesus monkey lungs assessed as inhibition of antigen-induced histamine release at 5 x 10^-5 M by fluorometric analysis relative to control; format: functional, Macaca mulatta, Lung; method in brief: as §3
# [10] = Antiallergic activity in passively sensitized rhesus monkey lungs assessed as inhibition of antigen-induced slow reacting substance of anaphylaxis release at 5 x 10^-5 M relative to control; format: functional, Macaca mulatta, Lung; method in brief: as §3
# [11] = Antiallergic activity in passively sensitized rhesus monkey lungs assessed as inhibition of antigen-induced slow reacting substance of anaphylaxis release; format: functional, Macaca mulatta, Lung; method in brief: as §3
# [12] = Antiallergic activity in passively sensitized rhesus monkey lungs assessed as inhibition of antigen-induced histamine release by fluorometric analysis; format: functional, Macaca mulatta, Lung; method in brief: as §3
# Lung [13] = test: Antiallergic activity in passively sensitized albino rat lungs assessed as inhibition of antigen-induced histamine release at 1 x 10^-7 M by fluorometric analysis relative to control; format: functional; method in brief: as §2
# [14] = Antiallergic activity in passively sensitized rhesus monkey lungs assessed as inhibition of antigen-induced histamine release at 1 x 10^-4 M by fluorometric analysis relative to control; format: functional, Macaca mulatta, Lung; method in brief: as §3
# Rattus norvegicus [15] = test: Ratio of antiallergic activity in iv dosed rat to antiallergic activity in po dosed rat; format: functional
# [16] = Antiallergic activity in passively sensitized rhesus monkey lungs assessed as inhibition of antigen-induced slow reacting substance of anaphylaxis release at 1 x 10^-6 M relative to control; format: functional, Macaca mulatta, Lung; method in brief: as §3
# [17] = Antiallergic activity in passively sensitized rhesus monkey lungs assessed as inhibition of antigen-induced histamine release at 1 x 10^-6 M by fluorometric analysis relative to control; format: functional, Macaca mulatta, Lung; method in brief: as §3
# Lung [18] = test: Antiallergic activity in passively sensitized albino rat lungs assessed as inhibition of antigen-induced histamine release at 1 x 10^-6 M by fluorometric analysis relative to control; format: functional; method in brief: as §2
# [19] = Antiallergic activity in passively sensitized rhesus monkey lungs assessed as inhibition of antigen-induced slow reacting substance of anaphylaxis release at 1 x 10^-5 M relative to control; format: functional, Macaca mulatta, Lung; method in brief: as §3
# Lung [20] = test: Antiallergic activity in passively sensitized albino rat lungs assessed as inhibition of antigen-induced histamine release at 1 x 10^-8 M by fluorometric analysis relative to control; format: functional; method in brief: as §2
# Rattus norvegicus [21] = test: Antiallergic activity in rat assessed as inhibition of egg albumin-induced passive cutaneous anaphylaxis at 0.2 mg/kg, iv treated for 30 secs followed by egg albumin-challenge measured after 30 mins relative to control; format: functional; conditions: 0.5 h
# Lung [22] = test: Antiallergic activity in passively sensitized albino rat lungs assessed as inhibition of antigen-induced histamine release at 1 x 10^-9 M by fluorometric analysis relative to control; format: functional; method in brief: as §2
# [23] = Antiallergic activity in passively sensitized rhesus monkey lungs assessed as inhibition of antigen-induced histamine release at 5 x 10^-6 M by fluorometric analysis relative to control; format: functional, Macaca mulatta, Lung; method in brief: as §3
# [24] = Antiallergic activity in passively sensitized rhesus monkey lungs assessed as inhibition of antigen-induced slow reacting substance of anaphylaxis release at 5 x 10^-6 M relative to control; format: functional, Macaca mulatta, Lung; method in brief: as §3
# Lung [25] = test: Antiallergic activity in passively sensitized albino rat lungs assessed as inhibition of antigen-induced histamine release at 5.3 x 10^-5 M by fluorometric analysis relative to control; format: functional; method in brief: as §2
# [26] = Antiallergic activity in passively sensitized rhesus monkey lungs assessed as inhibition of antigen-induced slow reacting substance of anaphylaxis release at 2.7 x 10^-4 M relative to control; format: functional, Macaca mulatta, Lung; method in brief: as §3
# [27] = Antiallergic activity in passively sensitized rhesus monkey lungs assessed as inhibition of antigen-induced slow reacting substance of anaphylaxis release at 1.3 x 10^-3 M relative to control; format: functional, Macaca mulatta, Lung; method in brief: as §3
# Rattus norvegicus [28] = test: Antiallergic activity in iv dosed rat assessed as inhibition of egg albumin-induced passive cutaneous anaphylaxis treated for 30 secs followed by egg albumin-challenge measured after 30 mins; format: functional; conditions: 0.5 h, read-out: ID50 (the source's name)
# Lung [29] = test: Antiallergic activity in passively sensitized albino rat lungs assessed as inhibition of antigen-induced histamine release at 1.3 x 10^-3 M by fluorometric analysis relative to control; format: functional; method in brief: as §2
# [30] = Antiallergic activity in passively sensitized rhesus monkey lungs assessed as inhibition of antigen-induced histamine release at 5.3 x 10^-5 M by fluorometric analysis relative to control; format: functional, Macaca mulatta, Lung; method in brief: as §3
# Lung [31] = test: Antiallergic activity in passively sensitized albino rat lungs assessed as inhibition of antigen-induced histamine release at 2.7 x 10^-4 M by fluorometric analysis relative to control; format: functional; method in brief: as §2
# [32] = Antiallergic activity in passively sensitized rhesus monkey lungs assessed as inhibition of antigen-induced slow reacting substance of anaphylaxis release at 5.3 x 10^-5 M relative to control; format: functional, Macaca mulatta, Lung; method in brief: as §3
# [33] = Antiallergic activity in passively sensitized rhesus monkey lungs assessed as inhibition of antigen-induced histamine release at 2.7 x 10^-4 M by fluorometric analysis relative to control; format: functional, Macaca mulatta, Lung; method in brief: as §3
# [34] = Antiallergic activity in passively sensitized rhesus monkey lungs assessed as inhibition of antigen-induced histamine release at 1.3 x 10^-3 M by fluorometric analysis relative to control; format: functional, Macaca mulatta, Lung; method in brief: as §3
# Rattus norvegicus [35] = test: Ratio of DSCG ID50 to compound ID50 for antiallergic activity in iv dosed rat; format: functional
# Lung [36] = test: Antiallergic activity in passively sensitized albino rat lungs assessed as inhibition of antigen-induced histamine release at 6.6 x 10^-7 M by fluorometric analysis relative to control; format: functional; method in brief: as §2
# [37] = Antiallergic activity in passively sensitized rhesus monkey lungs assessed as inhibition of antigen-induced histamine release at 6.6 x 10^-6 M by fluorometric analysis relative to control; format: functional, Macaca mulatta, Lung; method in brief: as §3
# [38] = Antiallergic activity in passively sensitized rhesus monkey lungs assessed as inhibition of antigen-induced slow reacting substance of anaphylaxis release at 6.6 x 10^-6 M relative to control; format: functional, Macaca mulatta, Lung; method in brief: as §3
# Lung [39] = test: Antiallergic activity in passively sensitized albino rat lungs assessed as inhibition of antigen-induced histamine release at 1.6 x 10^-4 M by fluorometric analysis relative to control; format: functional; method in brief: as §2
# [40] = Antiallergic activity in passively sensitized rhesus monkey lungs assessed as inhibition of antigen-induced slow reacting substance of anaphylaxis release at 1.6 x 10^-4 M relative to control; format: functional, Macaca mulatta, Lung; method in brief: as §3
# Lung [41] = test: Antiallergic activity in passively sensitized albino rat lungs assessed as inhibition of antigen-induced histamine release at 6.6 x 10^-6 M by fluorometric analysis relative to control; format: functional; method in brief: as §2
# [42] = Antiallergic activity in passively sensitized rhesus monkey lungs assessed as inhibition of antigen-induced histamine release at 1.6 x 10^-4 M by fluorometric analysis relative to control; format: functional, Macaca mulatta, Lung; method in brief: as §3
# [43] = Antiallergic activity in passively sensitized rhesus monkey lungs assessed as inhibition of antigen-induced slow reacting substance of anaphylaxis release at 3.3 x 10^-5 M relative to control; format: functional, Macaca mulatta, Lung; method in brief: as §3
# [44] = Antiallergic activity in passively sensitized rhesus monkey lungs assessed as inhibition of antigen-induced histamine release at 3.3 x 10^-5 M by fluorometric analysis relative to control; format: functional, Macaca mulatta, Lung; method in brief: as §3
# Rattus norvegicus [45] = test: Antiallergic activity in rat assessed as inhibition of egg albumin-induced passive cutaneous anaphylaxis at 100 mg/kg, iv treated for 30 secs followed by egg albumin-challenge measured after 30 mins relative to control; format: functional; conditions: 0.5 h
smiles,measurement,setting,value
CC(=O)C1=C(O)/C(=C(\C)Nc2ccc(N)c(O)c2)C(=O)OC1=O,inhibition in vivo at 25 mg/kg,Rattus norvegicus [1],40%
same,inhibition in vivo at 3.4 mg/kg,Rattus norvegicus [2],50%
CC(=O)Nc1cccc(N/C(C)=C2\C(=O)OC(=O)C(C(C)=O)=C2O)c1,inhibition in vivo at 25 mg/kg,Rattus norvegicus [1],53%
same,inhibition in vivo at 0.25 mg/kg,Rattus norvegicus [3],65%
CC(=O)C1=C(O)/C(=C(\C)Nc2ccc(O)c(N)c2)C(=O)OC1=O.Cl,inhibition in vivo at 0.7 mg/kg,Rattus norvegicus [4],50%
same,inhibition (INH),Lung [5],47%
same,inhibition (INH),[6],22%
same,inhibition (INH),[7],56%
same,ED50,Rattus norvegicus [8],0.8 mg/kg
same,inhibition (INH),[9],49%
same,inhibition (INH),[10],40%
same,ID30,[11],3.3 ×10⁻⁵ M
same,ID30,[12],1.3 ×10⁻⁵ M
same,inhibition (INH),Lung [13],42%
same,inhibition (INH),[14],66%
same,Ratio,Rattus norvegicus [15],1
same,inhibition (INH),[16],-24%
same,inhibition (INH),[17],4%
same,inhibition (INH),Lung [18],61%
same,inhibition (INH),[19],1%
same,inhibition (INH),Lung [20],26%
CC(=O)Nc1cc(N/C(C)=C2\C(=O)OC(=O)C(C(C)=O)=C2O)ccc1O,inhibition in vivo at 0.2 mg/kg,Rattus norvegicus [21],50%
same,inhibition in vivo at 25 mg/kg,Rattus norvegicus [1],50%
same,inhibition (INH),Lung [5],86%
same,inhibition (INH),[6],-31%
same,inhibition (INH),[9],25%
same,inhibition (INH),[10],33%
same,inhibition (INH),Lung [22],43%
same,inhibition (INH),Lung [13],88%
same,inhibition (INH),[23],-32%
same,inhibition (INH),[24],-11%
same,inhibition (INH),Lung [18],76%
same,inhibition (INH),[19],5%
same,inhibition (INH),Lung [20],53%
O=C([O-])c1cc(=O)c2c(OCC(O)COc3cccc4oc(C(=O)[O-])cc(=O)c34)cccc2o1.[Na+].[Na+] [CROMOLYN SODIUM],inhibition (INH),Lung [25],32%
same,inhibition (INH),[26],36%
same,inhibition (INH),[27],27%
same,ED50,Rattus norvegicus [28],0.9 mg/kg
same,inhibition (INH),Lung [29],56%
same,inhibition (INH),[30],11%
same,inhibition (INH),Lung [31],47%
same,inhibition (INH),[32],24%
same,inhibition (INH),[33],37%
same,inhibition (INH),[34],54%
CC(=O)C1=C(O)/C(=C(\C)Nc2cc(NC(=O)C(O)CO)cc(NC(=O)C(O)CO)c2)C(=O)OC1=O (stereo not given),Ratio,Rattus norvegicus [35],1000
same,inhibition (INH),[6],-20%
same,inhibition (INH),[7],7%
same,ED50,Rattus norvegicus [8],2.9 mg/kg
same,ED50,Rattus norvegicus [28],0.0009 mg/kg
same,inhibition (INH),[14],7%
same,inhibition (INH),[16],-7%
same,inhibition (INH),[17],-30%
same,inhibition (INH),[19],-0.5%
CC(=O)C1=C(O)/C(=C(\C)Nc2ccc(O)cc2)C(=O)OC1=O,inhibition (INH),Lung [36],34%
same,inhibition (INH),[37],18%
same,ED50,Rattus norvegicus [8],29 mg/kg
same,inhibition (INH),[38],8.6%
same,inhibition (INH),Lung [39],45%
same,ED50,Rattus norvegicus [28],1.3 mg/kg
same,inhibition (INH),[40],51%
same,inhibition (INH),Lung [41],44%
same,inhibition (INH),[42],59%
same,inhibition (INH),[43],33%
same,inhibition (INH),[44],50%
CC(=O)C1=C(O)/C(=C(\C)Nc2ccc(N(C)C)cc2)C(=O)OC1=O,inhibition in vivo at 100 mg/kg,Rattus norvegicus [45],11%
